Screening results: PubChem, several laboratories
Only a selection was taken, and hits are over-represented in it overall.
Hep lipid drop – modulators of hepatic lipid droplet formation. AML12 mouse hepatocytes, oleate lipid droplets, BODIPY imaging. inhibition, % at 6.5 µM. 240,000 compounds, 0.4% hits;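 active = lipid droplet intensity inhibited by at least 50%, with more than 500 cells counted; inconclusive = wells with under 300 cells, treated as cytotoxic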
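Assay system: AML12 hepatocytes (mouse) / Also added: 100 µM oleic acid challenge / Times: overnight treatment with compound plus oleate / Detection: high-content imaging of BODIPY-stained droplets and DAPI nuclei / Evaluation: % inhibition of lipid droplet signal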
T cruzi inh – T. cruzi replication inhibition; T. cruzi beta-gal in NIH3T3, luminescence, 90 h; inhibition, % (no concentration beside the values); 300,000 compounds, 1.4% hits;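 active = mean inhibition across valid replicates above about 55%, limit read from the data; inconclusive = mean below that limit but half or more replicates reach it; inactive = mean below it, under half of replicates reach it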;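 note: signal also drops with host cell toxicity which is not excluded here; higher percent means less beta-gal luminescence so fewer parasites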
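System – NIH/3T3 host cells with β-galactosidase reporter T. cruzi · Doses – single 50 nL compound addition per well in DMSO · Reagent – 5000 T. cruzi trypomastigotes/well · Medium – Low-serum DMEM with 2% FBS · Timing – ≥90 h infection period, 3 h prior cell attachment · Evaluation – parasite load inhibition, % · Technique – GalScreen luminescence, 60 min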
DTT redox prof – compounds producing H2O2 with reducing agent – biochemical, NIH compound library profiling, artefact control for MLSCN library redox annotation, primary screen | 200,000 compounds, 0.03% hits | AID 878 | activation, % at 10 µM | DTT-dependent redox cycling H2O2, phenol red/HRP absorbance; 100% = 100 µM peroxide control, 0% = buffer;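 active = activation of at least 50% relative to the plate's high and low controls in the primary single-dose screen; inactive = activation below 50%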;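 note: compound incubated with DTT at 0.8 mM final as the reducing agent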
Lmaj promast – inhibitors of Leishmania major promastigote growth. Leishmania major promastigotes, resazurin fluorescence viability. inhibition, % at 10 µM. 200,000 compounds, 9% hits. AID 1063; in the data active = inhibition above about 50%;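 note: promastigotes grown with compound for 44 hours at 28 °C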
MPTP block – blocks calcium-induced mitochondrial swelling; AID 602449; inhibition, % at 10 µM; 360,000 compounds, 1.4% hits; isolated mouse mitochondria, Ca2+ swelling absorbance, 30 min;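 active = inhibition of 50% or more, scaled per plate between neutral and stimulator controls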
Of the large screens only hits and unclear results are named; the others gave an inactive call.

O=S(=O)(NCc1cccs1)c1ccc(Br)cc1	none (no result: DTT redox prof, Lmaj promast)
Cc1cccc(/C=N/n2c(C)nc3ccccc3c2=O)c1	T cruzi inh inconclusive (no result: DTT redox prof, Lmaj promast)
C=C(C)CN1CCN(S(=O)(=O)c2ccc(C)c(N(C)S(=O)(=O)c3ccc(C)cc3)c2C)CC1	Lmaj promast 98.3
Cc1[nH]c2ccccc2c1C(=O)C(=O)NCc1ccncc1	none (no result: Hep lipid drop, DTT redox prof, Lmaj promast)
C[C@H](NC(=O)c1ncn2c1C(=O)N(C)CC2)C(=O)OC(C)(C)C	none (no result: Hep lipid drop, T cruzi inh, DTT redox prof, Lmaj promast)
COc1ccc(C(=O)Nc2ccc(NC(=O)C3CC3)nc2)cc1	none (no result: DTT redox prof, Lmaj promast)
O=c1c(N=Nc2ccc(O)cc2)c(-c2ccccc2)[nH]n1-c1ccc([N+](=O)[O-])cc1	none
CCCCC(CC)C1OCC(CN2CCCC2)O1 (configuration not stated)	Lmaj promast 84 (no result: Hep lipid drop)
Cc1cc(C)cc(NC(=O)CSc2nc3c(oc4ccccc43)c(=O)n2-c2ccccc2)c1	T cruzi inh 55.0, Lmaj promast 61.3
CCOC(=O)c1c(-c2ccccc2)csc1NC(=S)NC	Lmaj promast 62
COc1nc2c(c(-c3cc(Br)cs3)c1C#N)Cc1ccccc1-2	none (no result: DTT redox prof, Lmaj promast)
Cc1ccc(C(=O)N2CCCC(CCC(=O)N3CCN(c4ccccn4)CC3)C2)cc1 (configuration not stated)	none (no result: DTT redox prof, Lmaj promast)
O=S(=O)(NCC(c1cccnc1)N1CCN(c2ccc(F)cc2)CC1)c1cccs1 (configuration not stated)	Lmaj promast 87.4
CC1=CC(C)(C)Nc2ccc(OC(=O)CN3C(=O)c4ccccc4C3=O)cc21	Lmaj promast 100.5
COc1ccc(NC(=O)CSc2nnc(NC(=O)c3ccc(S(=O)(=O)N4CCOCC4)cc3)s2)cc1	Lmaj promast 76
CCC(C(=O)NCC1CCCO1)n1nc(C)c2sc3ccccc3c2c1=O (configuration not stated)	none (no result: DTT redox prof, Lmaj promast)
COc1cc(/C=C(\C#N)C(=O)NCC2CCCO2)ccc1OC(C)C (configuration not stated)	Lmaj promast 78.5
CCC(Sc1nc2ccccc2s1)C(=O)Nc1cc(C)on1 (configuration not stated)	Lmaj promast 67
CCN(CC)CCNC(=S)NC(=O)c1cn(-c2ccccc2)nc1-c1ccc(OC)cc1	Lmaj promast 91
O=C(NC1CCCc2c1cnn2-c1ccc(F)cc1F)c1ccccn1 (configuration not stated)	none
Cc1nc(N2CCc3ccccc3C2)[nH]c(=O)c1Cc1ccccc1	none
Cc1ccc2[nH]c3c(=O)n(N)c(=O)[nH]c3c2c1	none (no result: DTT redox prof, Lmaj promast)
Cc1nn(Cc2ccccc2)c2c1C(c1ccncc1)C(C#N)=C(N)O2 (configuration not stated)	none (no result: Hep lipid drop, DTT redox prof, Lmaj promast, MPTP block)
Cc1cc(C(=O)N/N=C/c2cc(N=Nc3ccccc3)ccc2O)n[nH]1	Lmaj promast 99
CC1C2=C(CCCC2=O)N(c2cccc3ccccc23)C2=C1C(=O)CCC2	Lmaj promast 55 (no result: Hep lipid drop, T cruzi inh, MPTP block)
Cc1cc(C)cc(N/C(N)=N/c2nc(C)cc(C)n2)c1	Lmaj promast 85
COc1ccc(NS(=O)(=O)c2ccc(N3CCCC3)c(NC(=S)Nc3cccc(S(=O)(=O)N(C)C)c3)c2)cc1	none (no result: MPTP block)
COC(=O)[C@H](CC(C)C)NC(=O)c1cc2c(cn1)[nH]c1ccccc12	none (no result: DTT redox prof, Lmaj promast)
Cc1cccc(NC(=S)NC2CC3CCCC(C2)N3Cc2cccs2)c1 (configuration not stated)	Lmaj promast 89.3 (no result: Hep lipid drop)
S=C(Cc1cccnc1)N1CCOCC1	none
O=S(=O)(NCC(c1cccnc1)N1CCN(c2ccccc2F)CC1)c1cccs1 (configuration not stated)	Lmaj promast 78.5
Cc1c(Cl)cccc1-n1cnc(=O)c2ccccc21	none (no result: Hep lipid drop, T cruzi inh, DTT redox prof, Lmaj promast)
COC(=O)C1=C(N)c2c(F)cccc2C1(C#N)c1ccc(F)cc1 (configuration not stated)	Lmaj promast 51
O=C(NCc1ccccc1)c1c[nH]c2ccccc2c1=O	none (no result: DTT redox prof, Lmaj promast)
Cc1cccc(C)c1Nc1nnc(SCC(=O)Nc2cc(S(=O)(=O)N3CCCCC3)ccc2Cl)s1	Lmaj promast 50
CC(C)(C)NC(=O)C(c1cccs1)N(CC1CCCO1)C(=O)c1ccc(-c2ccccc2)[nH]1 (configuration not stated)	none
Cc1cc(N)c(-n2cc3c(=O)n(C)c(=O)n(C)c3c2)cc1C	Lmaj promast 62
Cc1ccc(-n2c(SCC(=O)Nc3cccc(S(N)(=O)=O)c3)nc3ccccc32)cc1	Lmaj promast 77.8
Cc1ccc2c(C(=O)CCl)c(C)[nH]c2c1	T cruzi inh 56.4 (no result: DTT redox prof, Lmaj promast)
O=C(Nc1c2c(nn1-c1ccc([N+](=O)[O-])cc1)CS(=O)(=O)C2)c1ccco1	none (no result: DTT redox prof, Lmaj promast)
COc1cccc(CN2CCNC(=O)C2CC(=O)N(C)CCC2CCOCC2)c1OC (configuration not stated)	none (no result: DTT redox prof, Lmaj promast)
COc1ccc(/C=C/C(=O)NC2CCN(Cc3ccccc3)CC2)cc1OC	none (no result: DTT redox prof, Lmaj promast)
COc1ccc(Nc2nc(N3CCCCC3)nc(N3CCCCC3)n2)c(OC)c1	none (no result: Hep lipid drop, DTT redox prof, Lmaj promast)
Cc1ccc2c(c1)C(c1ccc(N3CCOCC3)cc1)=NNC(c1cccs1)=N2	Lmaj promast 86 (no result: Hep lipid drop)
Clc1ccccc1-c1ncc2ccccn12	T cruzi inh 57
CCn1c(=O)c(C(=O)CN2CCN(S(=O)(=O)c3ccccc3)CC2)c(N)n(Cc2ccccc2)c1=O	none
Cc1cc2nc(CCN(Cc3cccnc3)C(=S)Nc3ccccc3)[nH]c2cc1C	Lmaj promast 90.6
CCn1nc(C)cc1C(=O)Sc1cccc(Cl)c1	none (no result: DTT redox prof, Lmaj promast)
Cc1cc(OCCCN2CCCC2)ccc1Cl	none (no result: DTT redox prof, Lmaj promast)
O=C(N/N=C/c1ccccn1)c1ccc(Br)cc1	Lmaj promast 97
O=c1[nH]c(=O)c2ncc(-c3ccc(Cl)cc3)nc2[nH]1	Lmaj promast 80 (no result: MPTP block)
CCCCN(C)CCCNC(=O)C1CC(=O)N(Cc2ccc(OC)cc2)C1 (configuration not stated)	none
CCOc1ccc(C(C)(C)C)cc1S(=O)(=O)N1CC(C)OC(C)C1 (configuration not stated)	Lmaj promast 63.5
COCCCNCCCOc1ccc(C)cc1Br	Lmaj promast 99
COC(=O)c1c(NC(=O)c2ccc(C(=O)c3ccccc3)cc2)sc2c1CC(C)(C)NC2(C)C	none (no result: Hep lipid drop, T cruzi inh, DTT redox prof, Lmaj promast)
CC1(C2CC(C(F)(F)F)n3nc(C(=O)O)cc3N2)CC1 (configuration not stated)	none
Cc1nnc(SCc2nnc(-c3cccs3)o2)n1Cc1ccccc1	none
Cc1ccsc1/C=C/c1ccc2cccc(O)c2n1	Lmaj promast 98
CCOc1ccc(C(=O)N[C@H](C(=O)Nc2cccc(S(=O)(=O)N3CCCCC3)c2)C(C)C)cc1	Lmaj promast 97.1
O=C(CCN1Cc2ccccc2C1)c1ccc2c(c1)OCCO2	Lmaj promast 83.2 (no result: Hep lipid drop)
C=C1[C@@H](OC(C)=O)C=C[C@@]2(C)C=CC(=O)[C@@](C)(OC(C)=O)[C@@H]2[C@@H](OC(C)=O)[C@]2(O)[C@@H](C)C(=O)O[C@H]2[C@H]1Cl	none (no result: Hep lipid drop, T cruzi inh, DTT redox prof, Lmaj promast)
Cc1sc2nc(CSc3ccccc3)nc(N3CCN(C)CC3)c2c1C	T cruzi inh inconclusive, Lmaj promast 98.1
Cc1ccc(C(C)C)c(OCc2ccc(C(=O)N/N=C/c3cccc(O)c3O)cc2)c1	T cruzi inh 58, Lmaj promast 100
Nc1nccc(/C=C/c2ccc(Cl)cc2)n1	none (no result: DTT redox prof, Lmaj promast)
O=C(Nc1ccc2c(c1)OCO2)c1cc2ncc(Br)cn2n1	Hep lipid drop 68.8
COc1ccc2c(c1)nc(N)n2Cc1ccccc1	Lmaj promast 63.6 (no result: Hep lipid drop)
